Active and inactive are the calls of the source. The rule behind the calls is not given here.
How the values were obtained:
[1] = Cardiotoxicity in human iPSC-CM cells assessed as effect on beat intervals by measuring calcium ion influx at 0.2 to 20 uM incubated for 60 mins by fluorescent indicator analysis; format: toxicity, cell-based; conditions: 1 h, dose 0.2-20 µM
Procedure, shortened: (§1)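 Human iPS cell-derived cardiomyocytes were seeded at 30,000 cells/well on gelatin and maintained 9 days. Cells were then stained with a Ca²⁺-sensitive cardiotoxicity dye kit. Ca²⁺ transients were recorded on an FDSS kinetic imager before and after compound addition.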

[2] = test system: Schistosoma mansoni; test: Anti-schistosomal activity against adult female Schistosoma mansoni assessed as motility by measuring pairing and varied movement intensity using viability scale at 10 uM incubated for 1 hr by inverted microscopic analysis; format: functional
[3] = test system: Schistosoma mansoni; test: Anti-schistosomal activity against adult male Schistosoma mansoni assessed as motility by measuring measuring pairing and varied movement intensity using viability scale at 10 uM incubated for 24 hrs by inverted microscopic analysis; format: functional
[4] = test system: HeLa; test: Cytotoxicity against human HeLa cells assessed as cell viability at 30 uM incubated for 48 hrs by absorbance based WST-8 assay (reference value: 100 %); format: functional; conditions: read-out: Activity
Procedure, shortened: (§2)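 HeLa cells seeded at 1,000 cells/well and exposed to compound at 10, 20 or 30 μM for 2 days. WST-8 absorbance was read at 405 nm. Viability is expressed relative to DMSO-treated wells (100%).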

[5] = Cardiotoxicity in human iPSC-CM cells assessed as effect on pulse waveform by measuring calcium ion influx at 0.2 to 20 uM incubated for 60 mins by fluorescent indicator analysis; format: toxicity, cell-based; conditions: 1 h, dose 0.2-20 µM; procedure, shortened: as §1
[6] = test system: Schistosoma mansoni; test: Anti-schistosomal activity against adult female Schistosoma mansoni assessed as worm death at 10 uM incubated for 1 to 120 hrs by inverted microscopic analysis; format: functional, organism-based; conditions: time 1-120 hrs
Procedure, shortened: (§3)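 Adult worms freshly isolated from infected mice; cultured in RPMI 1640 with 5% FBS and penicillin/streptomycin, with or without compound (0.1, 1, 10 μM), at 37°C under 5% CO₂.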

[7] = Stability of the compound at pH 1.2 at 5 uM assessed as compound remaining incubated for 1 hrs by LC-MS/MS analysis relative to control; format: physicochemical; conditions: buffer, read-out: Stability
Procedure, shortened: (§4)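 Compound at 5 μM in pH 1.2 dissolution test solution 1 or in PBS pH 7.4, held at 37 °C for 0, 1 and 5 h. Reactions were quenched with acetonitrile and centrifuged. Parent remaining was quantified by LC-MS/MS as a percentage of the 0 h sample.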

[8] = Stability of the compound in PBS at pH 7.4 at 5 uM assessed as compound remaining incubated for 5 hrs by LC-MS/MS analysis relative to control; format: physicochemical; conditions: read-out: Stability; procedure, shortened: as §4
[9] = test system: Schistosoma mansoni; test: Anti-schistosomal activity against adult male Schistosoma mansoni assessed as motility by measuring pairing and varied movement intensity using viability scale at 10 uM incubated for 120 hrs by inverted microscopic analysis; format: functional
[10] = test system: Schistosoma mansoni; test: Anti-schistosomal activity against adult male Schistosoma mansoni assessed as motility by measuring pairing and varied movement intensity using viability scale at 10 uM incubated for 1 hr by inverted microscopic analysis; format: functional
[11] = test system: Schistosoma mansoni; test: Anti-schistosomal activity against adult female Schistosoma mansoni assessed as motility by measuring pairing and varied movement intensity using viability scale at 10 uM incubated for 120 hrs by inverted microscopic analysis; format: functional
[12] = test system: Schistosoma mansoni; test: Anti-schistosomal activity against adult female Schistosoma mansoni assessed as motility by measuring pairing and varied movement intensity using viability scale at 10 uM incubated for 24 hrs by inverted microscopic analysis; format: functional
[13] = Stability of the compound at pH 1.2 at 5 uM assessed as compound remaining incubated for 5 hrs by LC-MS/MS analysis relative to control; format: physicochemical; conditions: buffer, read-out: Stability; procedure, shortened: as §4
[14] = Stability of the compound in PBS at pH 7.4 at 5 uM assessed as compound remaining incubated for 1 hr by LC-MS/MS analysis relative to control; format: physicochemical; conditions: read-out: Stability; procedure, shortened: as §4
[15] = test system: Schistosoma mansoni; test: Anti-schistosomal activity against adult male Schistosoma mansoni assessed as worm death at 10 uM incubated for 1 to 120 hrs by inverted microscopic analysis; format: functional, organism-based; conditions: time 1-120 hrs; procedure, shortened: as §3
[16] = Apparent permeability in human Caco-2 cells at 25 uM incubated for 2 hrs by LC-MS/MS analysis; format: ADME, cell-based
Procedure, shortened: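 Compound at 25 µM in HBSS added to the apical side of cultured Caco-2 monolayers in transwells, with HBSS plus 1% BSA on the basolateral side. After 2 h both compartments were collected, acetonitrile-treated and centrifuged. Supernatants were quantified by LC-MS/MS and Papp calculated. "High" class means Papp above that of propranolol.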

[17] = Metabolic stability in mouse liver microsome assessed as compound remaining at 500 uM incubated for 60 mins in presence of NADPH and G6PDH by LC-MS/MS analysis; conditions: liver microsomes
[18] = test system: HeLa; test: Cytotoxicity against human HeLa cells assessed as cell viability at 10 uM incubated for 48 hrs by absorbance based WST-8 assay (reference value: 100 %); format: functional; conditions: read-out: Activity; procedure, shortened: as §2
[19] = Lipophilicity, logD of the compound in phosphate-buffered saline (PBS) at pH 7.4 at 100 uM incubated for 20 mins by UPLC analysis; format: physicochemical; conditions: buffer, pH 7.4, 20 min
Procedure, shortened: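 Compound at 100 μM final in PBS with 1% DMSO. logD (pH 7.4) was derived from UPLC (BEH C18) retention times against standards of known logD. Mobile phase was ammonium acetate/acetonitrile, 2–98% B over 1 min at 0.8 mL/min.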

[20] = Cardiotoxicity in human iPSC-CM cells assessed as decrease in beat interval by measuring calcium ion influx at 20 uM incubated for 60 mins by fluorescent indicator analysis; format: toxicity, cell-based; conditions: 1 h; procedure, shortened: as §1
[21] = Metabolic stability in human liver microsome assessed as compound remaining at 500 uM incubated for 10 mins in presence of NADPH and G6PDH by LC-MS/MS analysis; conditions: liver microsomes
[22] = Metabolic stability in human liver microsome assessed as compound remaining at 500 uM incubated for 60 mins in presence of NADPH and G6PDH by LC-MS/MS analysis; conditions: liver microsomes
[23] = Cardiotoxicity in human iPSC-CM cells assessed as effect on beat intervals by measuring calcium ion influx at 0.2 uM incubated for 60 mins by fluorescent indicator analysis; format: toxicity, cell-based; conditions: 1 h; procedure, shortened: as §1
[24] = Cardiotoxicity in human iPSC-CM cells assessed as effect on pulse waveform by measuring calcium ion influx at 2 uM incubated for 60 mins by fluorescent indicator analysis; format: toxicity, cell-based; conditions: 1 h; procedure, shortened: as §1
[25] = Metabolic stability in mouse liver microsome assessed as compound remaining at 500 uM incubated for 10 mins in presence of NADPH and G6PDH by LC-MS/MS analysis; conditions: liver microsomes
[26] = Cardiotoxicity in human iPSC-CM cells assessed as effect on pulse waveform by measuring calcium ion influx at 20 uM incubated for 60 mins by fluorescent indicator analysis; format: toxicity, cell-based; conditions: 1 h; procedure, shortened: as §1
[27] = Cardiotoxicity in human iPSC-CM cells assessed as effect on beat interval by measuring calcium ion influx at 2 uM measured within 60 mins by fluorescent indicator analysis; format: toxicity, cell-based; conditions: 1 h; procedure, shortened: as §1
[28] = test system: Schistosoma mansoni; test: Anti-schistosomal activity against adult female Schistosoma mansoni assessed as motility by measuring full detachment with weak movement using viability scale at 10 uM incubated for 1 hr by inverted microscopic analysis; format: functional; procedure, shortened: as §3
[29] = test system: Schistosoma mansoni; test: Anti-schistosomal activity against adult female Schistosoma mansoni assessed as motility by measuring full detachment with weak movement using viability scale at 10 uM incubated for 24 hrs by inverted microscopic analysis; format: functional
[30] = Cardiotoxicity in human iPSC-CM cells assessed as decrease in beat interval by measuring calcium ion influx at 2 uM incubated up to 30 mins by fluorescent indicator analysis; format: toxicity, cell-based; conditions: 0.5 h; procedure, shortened: as §1
[31] = test system: Schistosoma mansoni; test: Anti-schistosomal activity against adult female Schistosoma mansoni assessed as motility by measuring full detachment with weak movement using viability scale at 10 uM incubated for 120 hrs by inverted microscopic analysis; format: functional
[32] = Cardiotoxicity in human iPSC-CM cells assessed as effect on pulse waveform by measuring calcium ion influx at 0.2 uM incubated for 60 mins by fluorescent indicator analysis; format: toxicity, cell-based; conditions: 1 h; procedure, shortened: as §1

**Q.** What does the source list for `O=C(C1CCCCC1)N1CC(=O)N2CCc3ccccc3C2C1` (stereo not given) [PRAZIQUANTEL]?
**A.** Activity [1]: Non-toxic; Activity [2]: 3.7; Activity [3]: 3.7; viability at 30 µM [4]: 97.1%; Activity [5]: Non-toxic; Activity [6]: inactive; remaining at 1 h, 5 µM [7]: 93.1%; remaining at 5 h, 5 µM [8]: 100%; Activity [9]: 3.3; Activity [10]: 3.7; Activity [11]: 3.3; Activity [12]: 3.3; remaining at 5 h, 5 µM [13]: 95%; remaining at 1 h, 5 µM [14]: 103%; Activity [15]: inactive; Papp at 2 h, 25 µM [16]: 37.3 ×10⁻⁶ cm/s

**Q.** Which Activity [3] does the source give for `O=C(C1CCCCC1)N1CON2CCc3ccccc3C2C1` (stereo not given) here?
**A.** 3

**Q.** What about the remaining at 1 h, 500 µM [17] of the same compound?
**A.** 0.2%

**Q.** What about the viability at 10 µM [18] of the same compound?
**A.** 93.1%

**Q.** And the logD [19]?
**A.** 4.1

**Q.** What about the Activity [20] of the same compound?
**A.** Toxic

**Q.** What about the remaining at 10 min, 500 µM [21] of the same compound?
**A.** 47.3%

**Q.** What about the remaining at 1 h, 500 µM [22] of the same compound?
**A.** 5.9%

**Q.** What about the remaining at 1 h, 5 µM [7] of the same compound?
**A.** 95.1%

**Q.** What about the Activity [23] of the same compound?
**A.** Non-toxic

**Q.** What about the Activity [24] of the same compound?
**A.** Non-toxic

**Q.** What about the remaining at 10 min, 500 µM [25] of the same compound?
**A.** 2.7%

**Q.** What about the Activity [26] of the same compound?
**A.** Non-toxic

**Q.** What about the Activity [27] of the same compound?
**A.** Non-toxic

**Q.** What about the Activity [9] of the same compound?
**A.** 3

**Q.** And the Activity [10]?
**A.** 3

**Q.** And the Activity [28]?
**A.** 2

**Q.** What about the remaining at 5 h, 5 µM [13] of the same compound?
**A.** 94.9%

**Q.** What about the Activity [29] of the same compound?
**A.** 2

**Q.** What about the remaining at 1 h, 5 µM [14] of the same compound?
**A.** 95.2%

**Q.** What about the Activity [15] of the same compound?
**A.** inactive

**Q.** And the Activity [30]?
**A.** Toxic

**Q.** And the Activity [31]?
**A.** 2.3

**Q.** And the Activity [32]?
**A.** Non-toxic

**Q.** What about the Papp at 2 h, 25 µM [16] of the same compound?
**A.** 30.5 ×10⁻⁶ cm/s

From ChEMBL document CHEMBL6134794, “Anti-Schistosomal activity and ADMET properties of 1,2,5-oxadiazinane-containing compound synthesized by visible-light photoredox catalysis” (RSC Med Chem, 2024)
